Assay outcomes: PubChem, Broad Institute
The list is not random: actives were taken first. Their share in the collection is about 3%.
Casp6 inh = human caspase-6 inhibitors, primary screen, biochemical, VEID-R110 fluorescence, single point, set 2 | 0.53% of 350,000 active | P55212 | inhibition, % at 12.5 µM | purified caspase-6, Z-VEID-R110 cleavage fluorescence;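 active = mean inhibition across replicates at least about 35%, with every replicate also reaching that limit, limit read from the data; inconclusive = only one of the two criteria met; inactive = neither criterion met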
XiGFP reactiv = activators of inactive X chromosome reactivation, primary screen, imaging, XiGFP fibroblasts, GFP high-content imaging, set 2; XiGFP mouse fibroblasts, % GFP-positive cells imaging, 3 d; cells co-treated with 5-aza-dC sensitizer; scaled so ellipticine positive control = 100%; activation, % at 7.58 µM; 0.055% of 360,000 active; AID 743238, 2013;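 active = mean normalized replicate activation at least 10% and every replicate at or above 10%; inconclusive = only one of the two criteria met; inactive = mean below 10% and not all replicates reach 10%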
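System: 68-5-11 XiGFP fibroblast line | Buffer or medium: DMEM containing 5-aza-dC | Compound: Single point | Times: Compounds 3 days, fix/stain 15 min at room temperature | Benchmarks: Positive control ellipticine, 6 µM final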
MITF act = activators of MITF-driven TRPM1 promoter reporter, primary screen, cell-based, SK-MEL-5, luciferase, single point; 0.75% of 300,000 active; SK-MEL-5 TRPM1-promoter luciferase, 24 h; % of positive control, neutral wells = 0; activation, % at 12.5 µM;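 active = mean activation of at least 80% with every replicate also reaching 80%; inconclusive = mean reaches 80% but some replicate falls short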
Wnt act = Wnt/beta-catenin pathway activators, primary screen, cell-based, plate reader, single point; Wnt/beta-catenin reporter cell assay, activator; activation, % at 9.35 µM; 1.2% of 300,000 active; AID 743398, 2014; in the data active = activation above about 30%, passing the limit was not always enough; inconclusive = no clear call, values can overlap the other calls
esBAF inh = Bmi1 luciferase reporter increase in mESCs, primary screen, esBAF inhibitor project, mouse ES cells, Bmi1 luciferase knock-in, single point. 24 h; 100% = twice the neutral-well signal. reporter increase, % at 12.5 µM. 2% of 350,000 active. AID 602393, 2012; in the data active = activation above about 40%; inconclusive = no clear call, values can overlap the other calls;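 also: a rise in the Bmi1 reporter signal indicates esBAF inhibition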
NSD2 inh = NSD2 histone methyltransferase inhibitors, primary screen, biochemical, AlphaScreen, single concentration, set 2 | Histone-lysine N-methyltransferase NSD2 (Homo sapiens), O96028 | 0.54% of 310,000 active | NSD2 peptide methylation, 120 min | AID 743445, 2014 | inhibition, % at 12.5 µM; in the data active = inhibition above about 50%
Numbers stand for hits; – = inactive; ? = inconclusive; · = not tested or not shown.

SMILES	Casp6 inh	XiGFP reactiv	MITF act	Wnt act	esBAF inh	NSD2 inh
C[C@@H]1CN(C)C(=O)c2cc(N(C)C)ccc2O[C@@H]1CN(C)S(C)(=O)=O	·	–	·	·	·	·
O=C(Cc1ccc(Br)cc1)N1CCCC1	–	–	–	–	–	–
CCCCCn1nnnc1-c1nc2cc(C)c(C)cc2[nH]c1=O	42	–	·	–	·	·
O=C(NCC[C@@H]1CC[C@H](NC(=O)C2CCCC2)[C@@H](CO)O1)c1ccc(F)cc1	–	–	·	·	–	·
CC(C)C#Cc1ccc2c(c1)O[C@@H](CN(C)C(=O)c1ccccn1)[C@@H](C)CN([C@@H](C)CO)S2(=O)=O	–	–	·	·	–	·
O=C(C[C@@H]1CC[C@@H]2[C@H](COC[C@@H](O)CN2C(=O)Nc2ccc(C(F)(F)F)cc2)O1)NC1Cc2ccccc2C1	–	–	·	·	–	·
CCC(=O)N1CCC2(CC1)CN(Cc1ccccn1)[C@H](CO)c1[nH]c3cc(OC)ccc3c12	–	–	·	·	·	·
Cc1nc(N)sc1N=Nc1ccccc1C(F)(F)F	–	–	159	–	?	–
N#C/C(=N\Nc1ccccc1)C(=N)N1CCCCCC1	–	–	–	42.5	–	–
COc1cc2c3nnc(-c4ccc(F)cc4)c-3cn(Cc3ccccc3F)c2cc1OC	–	114	–	–	·	–
Clc1ccccc1-c1nnc(-c2ccccc2Cl)o1	·	·	?	–	71	–
CCCCSc1nsc(NC(C)=O)n1	·	·	91	44	·	–
C[C@@H]1CN([C@H](C)CO)C(=O)c2cc(NC(=O)Nc3ccccc3)ccc2O[C@@H](C)CCCCO[C@H]1CN(C)C(=O)NC1CCCCC1	·	–	·	·	·	·
CCN(C(=O)c1ccc2c(Cl)c3c(nc2c1)CCC3)c1ccc(C)c(C)c1	–	–	–	–	–	·
Cc1ccc(C(=O)Nc2cccc(-c3cnc4ccccc4n3)c2)cc1	·	·	–	·	–	–
CC#CC(=O)N1CCC(C(=O)Nc2ccc(Oc3ccccc3)nc2)CC1	–	–	–	–	41	–
O=C(Nc1ccc(-c2nc3ccccc3[nH]2)cc1)c1ccc2c(c1)OCO2	–	·	–	–	44.8	–
COc1cccc(-c2cc3nc(Nc4ccc(OC)c(OC)c4)n(C)c(=O)c3s2)c1	–	–	·	–	53	–
Cc1ccccc1C(=O)Nc1cccc(-c2ccc3nncn3n2)c1	–	–	–	–	–	·
Cc1[nH]nc(Nc2ccc(C(C)C)cc2)c1[N+](=O)[O-]	–	–	113.6	–	93.1	–
COc1ccc(C2CC(c3ccc(Cl)cc3)=NN2c2ccc(S(N)(=O)=O)cc2)cc1 (configuration not stated)	–	–	–	–	–	·
O=C(OCc1ccccc1F)c1ccc2c(c1)-c1ccccc1C2=O	–	·	?	–	44	–
CC(C)(C)c1cc(NC(=O)c2ccc(OC3CCCC3)cc2)no1	–	–	–	–	·	–
CCOC(=O)N1CCN(C(=O)c2ccc3oc(CCc4ccccc4)nc3c2)CC1	–	–	·	–	–	–
CCCNC(=O)N1CC2(C1)CN(C(=O)CC1CC1)[C@@H](CO)c1[nH]c3cc(OC)ccc3c12	·	–	·	·	·	·
SMILES	Casp6 inh	XiGFP reactiv	MITF act	Wnt act	esBAF inh	NSD2 inh
Cc1ccc(Cc2c(-c3ccc(Br)cc3)nc3ccc(Br)cn23)cc1	–	–	·	–	66	·
COc1ccc(NC(=O)c2cc(-c3ccco3)on2)cc1OC	–	–	–	–	–	–
COC(=O)[C@H]1[C@H](CO)[C@H]2Cn3c(ccc(-c4ccncc4)c3=O)[C@H]2N1Cc1cccc(F)c1	–	–	·	·	–	·
Cc1ccc(O)c(NC(=O)c2cc(-c3cccs3)on2)c1	–	–	122.3	–	52.4	·
COc1ccc2c3c([nH]c2c1)[C@H](CO)N(C(=O)C1CCCC1)CC31CN(S(C)(=O)=O)C1	–	–	·	·	·	·
Cc1ccc(Cc2c(-c3ccc(Br)cc3)nc3ccc(Cl)cn23)cc1	–	–	·	–	–	·
COc1ccc2c3c([nH]c2c1)[C@@H](CO)NCC31CN(Cc2ccccc2F)C1	·	–	·	·	·	·
Cc1ccccc1NC(=O)OCc1ccccc1	–	–	·	–	53	–
COC(=O)NNC(=O)c1ccccc1OC	–	–	–	–	·	–
COc1ccccc1-c1cc(C(=O)N2CCCC2)no1	–	–	–	36.9	–	–
O=C(Cn1nc(-c2ccccc2)c2ccccc2c1=O)Nc1ccccn1	·	·	–	·	47.8	·
O=C(Nc1ccon1)c1ccc(OC2CCCC2)cc1	·	–	?	46.2	·	–
O=C(Nc1ccccc1)Nc1ccc2nnsc2c1	–	–	?	–	73.1	–
CCC(=O)Nc1nnc(/C=C/c2ccccc2)s1	–	–	–	–	61	–
COc1ccccc1C(=O)Cc1ccccc1	–	–	–	–	–	–
O=C1c2ccccc2C(=O)N1CCOc1ccccc1Cl	–	–	85.6	–	?	–
CCOC(=O)CN1C(=O)S/C(=C\c2ccc(-c3ccc(C(=O)O)c(Cl)c3)o2)C1=O	48.9	–	–	–	–	–
O=C(Nc1ccc2ccccc2c1)c1ccccc1[N+](=O)[O-]	–	–	–	–	51	–
O=C(CSc1nc2ccccc2s1)N1c2ccccc2Sc2ccccc21	·	·	–	–	·	–
CCCc1ccc2oc(C(=O)N3CCC(N4CCCC(O)C4)CC3)c(C)c2c1 (configuration not stated)	–	–	–	–	–	–
CCOc1ccc(-c2nnc(-c3cccs3)o2)cc1	·	·	–	31	–	–
C/C(=N\NC(=O)c1ccc(Cn2cc(Br)cn2)o1)c1ccc(NC(=O)c2ccoc2C)cc1	–	–	–	–	47	–
CCS(=O)(=O)NCC[C@H]1CC[C@H](NS(=O)(=O)c2cccc(F)c2)[C@H](CO)O1	–	–	·	·	–	·
COCC1CCCN(C(=O)c2ccc3oc(CCCc4ccccc4)nc3c2)C1 (configuration not stated)	–	–	–	–	–	–
NNC(=O)c1ccc2nc(-c3ccc(Br)cc3)cn2c1	–	–	93	–	·	–
O=C(OCc1nc2ccccc2s1)c1cnccn1	·	·	–	·	55	–
CC(C)NC(=O)Nc1ccc2c(c1)C(=O)N([C@H](C)CO)C[C@H](C)[C@@H](CN(C)Cc1ccncc1)O2	–	–	·	·	–	·
O=C(CN1C(=O)/C(=C/c2ccco2)SC1=S)NC1CCS(=O)(=O)C1 (configuration not stated)	49.1	–	–	–	–	–
